Laboratory results taken from ChEMBL document CHEMBL1143149, “Synthesis, metal ion binding, and biological evaluation of new anticancer 2-(2'-hydroxyphenyl)benzoxazole analogs of UK-1” (Bioorg Med Chem, 2008).
Values belong to the compound of their own block, whether it stands above or below them. The source made the active and inactive calls. No cut-off for these calls is given here.

Legend:
MCF7 [1] = assay: Cytotoxicity against human MCF7 cells by Alamar blue assay; format: functional, cell-based
In short: (§1)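 MCF-7 cells in improved MEM (Richter's) with L-glutamine, 10% FBS and 1% penicillin/streptomycin. 1-3×10^3 cells/well preincubated 24 h at 37 °C, 5% CO2. DMSO solutions added in duplicate at 0.001–50 μM final, then 72 h exposure. AlamarBlue added for 6 h; fluorescence read ex 530/em 590 nm. IC50 by sigmoidal fit of % growth against time-zero and vehicle.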

A549 [2] = assay: Cytotoxicity against human A549 cells by Alamar blue assay; format: functional, cell-based
In short: (§2)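 A549 cells in Ham's F-12 (Kaighn's) with 10% FBS and 1% penicillin/streptomycin. Seeded at 1-3×10^3 cells/well for 24 h at 37 °C, 5% CO2. Compound in DMSO added in duplicate at 0.001–50 μM final, then 72 h. Fresh medium plus AlamarBlue for 6 h; fluorescence ex 530/em 590 nm. % growth relative to time-zero and vehicle; IC50 from Hill-equation non-linear fit.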

[3] = Enhancement of DNA binding affinity in presence of Cu2+/Ni2+
MCF7 [4] = assay: Cytotoxicity against human MCF7 cells after 24 hrs; format: functional, cell-based; settings: MCF7, 24 h
MCF7 [5] = assay: Cytotoxicity against human MCF7 cells after 72 hrs; format: functional, cell-based; settings: MCF7, 72 h; in short: as §1
MCF7 [6] = assay: Cytotoxicity against human MCF7 cells after 24 hrs in presence of CuCl2; format: functional, cell-based; settings: MCF7, 24 h
MCF7 [7] = assay: Cytotoxicity against human MCF7 cells after 72 hrs in presence of CuCl2; format: functional, cell-based; settings: MCF7, 72 h
In short: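 MCF-7 cells in Richter's improved MEM with 10% FBS. Compound given with 10 μM CuCl2 for 72 h at 37 °C, 5% CO2, in duplicate. AlamarBlue for 6 h, fluorescence ex 530/em 590 nm. IC50 by non-linear Hill fit of % growth referenced to time-zero and vehicle wells.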

A549 [8] = assay: Cytotoxicity against human A549 cells after 24 hrs; format: functional, cell-based; settings: A549, 24 h
A549 [9] = assay: Cytotoxicity against human A549 cells after 72 hrs; format: functional, cell-based; settings: A549, 72 h; in short: as §2
A549 [10] = assay: Cytotoxicity against human A549 cells after 24 hrs in presence of CuCl2; format: functional, cell-based; settings: A549, 24 h
A549 [11] = assay: Cytotoxicity against human A549 cells after 72 hrs in presence of CuCl2; format: functional, cell-based; settings: A549, 72 h
In short: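 A549 cells in Ham's F-12 (Kaighn's) with 10% FBS and penicillin/streptomycin. Compound plus 10 μM CuCl2 for 72 h at 37 °C, 5% CO2, in duplicate. Viability by AlamarBlue fluorescence (ex 530/em 590 nm) after 6 h. IC50 from non-linear fit of % growth versus time-zero and vehicle controls.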

- Activity [3]: Active
SMILES: CCOC(=O)c1cccc2oc(-c3ccccc3O)nc12
- IC50 (MCF7 [1]): 15 µM
- IC50 (A549 [2]): 40 µM

- Activity [3]: inactive
SMILES: O=C(NCCCCCCO)c1cccc2oc(-c3ccccc3O)nc12
- IC50 (MCF7 [1]): 31 µM
- IC50 (A549 [2]): 39 µM

SMILES: COC(=O)c1cccc2nc(-c3ccccc3O)oc12
- IC50 (MCF7 [1]): 7 µM
- IC50 (A549 [2]): 35 µM

SMILES: COc1ccccc1-c1nc2c(C(=O)O)cccc2o1
- IC50 (MCF7 [1]): > 50 µM
- IC50 (A549 [2]): > 50 µM

- Activity [3]: Active
SMILES: COC(=O)c1cccc2oc(-c3ccccc3O)nc12
- IC50 (MCF7 [1]): 4 µM
- IC50 (A549 [2]): 12 µM

- Activity [3]: Active
SMILES: CCCCNC(=O)c1cccc2oc(-c3ccccc3O)nc12
- IC50 (MCF7 [1]): 30 µM
- IC50 (A549 [2]): 14 µM

- Activity [3]: Active
SMILES: CNC(=O)c1cccc2oc(-c3ccccc3O)nc12
- IC50 (MCF7 [1]): 10 µM
- IC50 (A549 [2]): 11 µM

- Activity [3]: Active
SMILES: O=C(OCCOCCOCCOCCO)c1cccc2oc(-c3ccccc3O)nc12
- IC50 (MCF7 [1]): 13 µM
- IC50 (A549 [2]): 11 µM

- Activity [3]: inactive
SMILES: O=C(NCCOCCO)c1cccc2oc(-c3ccccc3O)nc12
- IC50 (MCF7 [1]): > 50 µM
- IC50 (A549 [2]): 41 µM

SMILES: COC(=O)c1cccc2oc(-c3cccc4oc(-c5ccccc5O)nc34)nc12
- IC50 (MCF7 [4]): 31 µM
- IC50 (MCF7 [5]): 1.7 µM
- IC50 (MCF7 [6]): 4.6 µM
- IC50 (MCF7 [7]): 1.2 µM
- IC50 (A549 [8]): 17 µM
- IC50 (A549 [9]): 1 µM
- IC50 (A549 [10]): 4.5 µM
- IC50 (A549 [11]): 0.2 µM

SMILES: CO[C@@]12[C@H](COC(N)=O)C3=C(C(=O)C(C)=C(N)C3=O)N1C[C@@H]1N[C@@H]12 [MITOMYCIN]
- IC50 (MCF7 [4]): 5 µM
- IC50 (MCF7 [5]): 1.2 µM
- IC50 (A549 [8]): 4.5 µM
- IC50 (A549 [9]): 0.24 µM
